Source: the RNAGym collection of RNA variant scans (doi:10.1126/science.aae0568)
This sample holds only a part of the variants without activity.

B1: tRNA (parent)
chain: GUUCCGUUGGCGUAAUGGUAACGCGUCUCCCUCCUAAGGAGAAGACUGCGGGUUCGAGUCCCGUACGGAACG

Variants of: B1
Assay: yeast fitness relative to wild type (ratio to wild type); higher = fitter; tRNA-Arg(CCU), competitive growth, 37 C, YPD
In short: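 Start and end populations of a pooled competition were compared by 100-nucleotide paired-end sequencing of gene amplicons. The Saccharomyces cerevisiae strains carried tRNA-Arg(CCU) gene variants at the native genomic locus, synthesised with a 3% per-site mutation rate at 69 sites, and competed in YPD at 37°C for 24 hours in six parallel replicates. Darwinian fitness relative to wild type was based on the change in genotype frequencies. Genotypes required ≥ 100 starting reads, and estimates < 0.5 were set to 0.5.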
Variant C22A C49A has a yeast fitness of 0.669. In the case of C22A C49U, the yeast fitness is reported as 1.13. With C22A C49G the yeast fitness was 0.646. In the case of C22G A37C A45U G67A, the yeast fitness is reported as 0.581. In the case of C22G A43U, the yeast fitness is reported as 0.952. Work on C22G C24U yielded a yeast fitness of 0.894. Work on C22G C24G yielded a yeast fitness of 0.595. C22A U26C gave a yeast fitness of 0.848. Variant C22G A43U U64C has a yeast fitness of 0.611. With C22A G25C C62A the yeast fitness was 0.559. For C22G C29G G56A, the yeast fitness was 0.575. In the case of C22A U28G C31G A42U G58C, the yeast fitness is reported as at most 0.5. Variant C22G A36G has a yeast fitness of 0.966. With C22G A36U the yeast fitness was 0.66. In the case of C22A G25C A40C, the yeast fitness is reported as 0.59. In the case of C22A C34A G56C G58A C61A, the yeast fitness is reported as 0.597. C22G C31A C49G G63C gave a yeast fitness of 0.545. C22G A42U G50U gave a yeast fitness of 0.523. In the case of C22A U28G C31G A42U, the yeast fitness is reported as at most 0.5. Work on C22A G67A yielded a yeast fitness of 0.888. In the case of C22A G67C, the yeast fitness is reported as 0.701. For C22G C24U G44A U53G, the yeast fitness was 0.521. C22G C29G A36C G39C C46G G52A showed a yeast fitness of at most 0.5. C22A C31U G68C showed a yeast fitness of 0.561. C22G C33G G51A showed a yeast fitness of at most 0.5. Variant C22G C30G U59G has a yeast fitness of at most 0.5. Work on C22A U53C C62U yielded a yeast fitness of at most 0.5. In the case of C22A C31G U35A, the yeast fitness is reported as 0.558. In the case of C22G G44C C60U, the yeast fitness is reported as 0.762. Variant C22G C29A A43C C60G has a yeast fitness of at most 0.5. In the case of C22G C30G A45U, the yeast fitness is reported as at most 0.5. Variant C22G C31U U59G has a yeast fitness of 0.539. Variant C22A C33A A36U G48A C62G has a yeast fitness of 0.524. C22G C24G C27G G58C showed a yeast fitness of at most 0.5. For C22G C34A G41A, the yeast fitness was at most 0.5. C22A G51C showed a yeast fitness of 0.719. C22A U47C C55G gave a yeast fitness of 0.536. For C22G C31U A70U, the yeast fitness was 0.661. With C22A G23C G67U the yeast fitness was at most 0.5. For C22G C29U A37U, the yeast fitness was 0.589. With C22G C29G A42G C46U A70U the yeast fitness was at most 0.5. Variant C22A C33G A37G has a yeast fitness of at most 0.5. For C22G C24U C29U C30G, the yeast fitness was 0.579. C22G C27A C49U C55U G58U gave a yeast fitness of at most 0.5. In the case of C22G A43G A70U, the yeast fitness is reported as 0.683. For C22A C34U, the yeast fitness was 0.761. For C22A C34G, the yeast fitness was 0.686. In the case of C22A C34U U35G C61U, the yeast fitness is reported as at most 0.5. In the case of C22A G23C C34U A36G A40U, the yeast fitness is reported as 0.548. For C22G G41A C62A G63C, the yeast fitness was 0.615. In the case of C22G C31A A43G, the yeast fitness is reported as at most 0.5. Variant C22G C49U C66U has a yeast fitness of 0.666. C22G A42C A65U G67A gave a yeast fitness of at most 0.5. C22A C33G gave a yeast fitness of 0.701. C22A C33A gave a yeast fitness of 0.718. Variant C22G G44C U53A has a yeast fitness of at most 0.5. For C22G A43U A69C, the yeast fitness was 0.656. For C22G C31G G52C, the yeast fitness was at most 0.5. For C22A C33A A37U, the yeast fitness was at most 0.5. Work on C22G A36C C55U C60A C62G A69U yielded a yeast fitness of 0.563. Work on C22G A42C C62U yielded a yeast fitness of 0.52. With C22G G41A C61G the yeast fitness was at most 0.5. For C22G C46U, the yeast fitness was 0.929. For C22G G50U A57G, the yeast fitness was at most 0.5. For C22G A42U C62A, the yeast fitness was at most 0.5. C22G C24G A45C U47C G63C gave a yeast fitness of at most 0.5. With C22G C31G A69C the yeast fitness was 0.566. With C22A U47A G48A the yeast fitness was 0.505. C22G G38U A42U showed a yeast fitness of at most 0.5. Variant C22G C30A U47A has a yeast fitness of at most 0.5. C22G C31U G56A showed a yeast fitness of 1.16. Variant C22G C24G G50A A70U has a yeast fitness of at most 0.5. In the case of C22A G23A C33U C34G C60A, the yeast fitness is reported as at most 0.5. Variant C22G A43C U53C C55G has a yeast fitness of at most 0.5. C22G G23A showed a yeast fitness of 0.644. In the case of C22G C29A A42C, the yeast fitness is reported as 0.542. Work on C22G C66U A69U yielded a yeast fitness of 0.685. In the case of C22G C66U A69C, the yeast fitness is reported as 0.564. Work on C22G G25A A37U G39A U47A yielded a yeast fitness of at most 0.5. For C22G C24A G68C, the yeast fitness was at most 0.5. For C22G A36C C61U, the yeast fitness was at most 0.5. With C22G C29G C33U A42G the yeast fitness was at most 0.5. C22A U47C gave a yeast fitness of 0.882. C22A C62U A65C gave a yeast fitness of 0.663. Work on C22A G41C U53C yielded a yeast fitness of 0.656. Work on C22G C34U C46A yielded a yeast fitness of at most 0.5. C22A U28A A40U C61A gave a yeast fitness of at most 0.5. Work on C22A U28G U35A yielded a yeast fitness of 0.571. In the case of C22A G23A C33U C34G C55U, the yeast fitness is reported as at most 0.5. Work on C22A U26A C29G G50C yielded a yeast fitness of at most 0.5. C22G A43U C62U showed a yeast fitness of 0.56. C22G C27G C33U G41A showed a yeast fitness of 0.631. Work on C22A C33A A36U U53A U54A yielded a yeast fitness of 0.551. Variant C22G C30U A37G A43U G67A has a yeast fitness of 0.603. With C22G G58C the yeast fitness was 0.971. In the case of C22G A42G, the yeast fitness is reported as 0.716. Variant C22G A42U has a yeast fitness of 0.699. Work on C22G C49U G56A yielded a yeast fitness of 0.797. In the case of C22G C24A G38A A57G, the yeast fitness is reported as at most 0.5. Variant C22A C66A G67A has a yeast fitness of at most 0.5. In the case of C22G C33U A42U A43G C61A, the yeast fitness is reported as at most 0.5. For C22A U28G G58C U64C, the yeast fitness was at most 0.5. In the case of C22A U28C C30U G44A, the yeast fitness is reported as at most 0.5. For C22G C29A G58A C61G A70U, the yeast fitness was at most 0.5. C22G C27G U47C U59C C62U G68U gave a yeast fitness of at most 0.5. With C22G A40C A43U the yeast fitness was at most 0.5. Variant C22G C27A G63A has a yeast fitness of at most 0.5. For C22A C31U A45G, the yeast fitness was 0.667. Variant C22G C60A C62U has a yeast fitness of 0.589. With C22G G39A the yeast fitness was 0.773. Work on C22G G39C yielded a yeast fitness of 0.823. Variant C22G C24G C27G has a yeast fitness of 0.766. In the case of C22G C24A C55A, the yeast fitness is reported as at most 0.5. With C22A U35A A37G G58A the yeast fitness was at most 0.5. Variant C22G C27G C29G C34A A43U A69C has a yeast fitness of at most 0.5. Variant C22G G38C C55G has a yeast fitness of at most 0.5. With C22A U47A G56A C60U the yeast fitness was at most 0.5. Work on C22A C33G A43C C55A C62U yielded a yeast fitness of at most 0.5. With C22G C27G A45U A57G A70G the yeast fitness was 0.595. Work on C22G C31U A65G yielded a yeast fitness of 0.867. In the case of C22G A37G C60A A70G, the yeast fitness is reported as 0.501. Work on C22G G52A U53A yielded a yeast fitness of at most 0.5. With C22G C31A U47C C49G G63C A69U the yeast fitness was at most 0.5. Work on C22A G25A G68A yielded a yeast fitness of 0.676. C22G C27G G39A U64C gave a yeast fitness of 0.604. Variant C22G G38A has a yeast fitness of 0.776. C22A C62U showed a yeast fitness of 0.935. C22G G41C G52A gave a yeast fitness of at most 0.5. C22A G23C U32G C66G showed a yeast fitness of at most 0.5. For C22A C33A A36U, the yeast fitness was at most 0.5. In the case of C22A G25A A69U, the yeast fitness is reported as 0.793. C22G C30A A42C G58A showed a yeast fitness of at most 0.5. For C22G C29G C46U A70U, the yeast fitness was 0.592. Variant C22G G52C G68C has a yeast fitness of at most 0.5. C22G A45C G52C A57U A69C gave a yeast fitness of 0.619. C22G C27G A45U C49U A57G A70G gave a yeast fitness of at most 0.5. In the case of C22G C24U A37C G51C C55U A69C A70U, the yeast fitness is reported as 0.554. C22G A45C C49U A57U C62A gave a yeast fitness of 0.619. For C22G G51A C60U A70U, the yeast fitness was 0.637. Variant C22G A40G A70U has a yeast fitness of 0.609. With C22G C34A A40C A45U the yeast fitness was 0.665. C22G C30G showed a yeast fitness of 0.591. Work on C22G C30A yielded a yeast fitness of 0.65. For C22G C30U, the yeast fitness was 0.817. In the case of C22G C31A A43G A70U, the yeast fitness is reported as at most 0.5. Work on C22G G23C C27A U28C G67A A70G yielded a yeast fitness of at most 0.5. Work on C22G C27G C33U G39A G41A yielded a yeast fitness of at most 0.5. With C22A U54C the yeast fitness was 0.917. Work on C22G G56A yielded a yeast fitness of 1.07. In the case of C22G A57U C61U, the yeast fitness is reported as at most 0.5. For C22A U47A C55A, the yeast fitness was at most 0.5. Variant C22A U35G C66G A69U has a yeast fitness of at most 0.5. In the case of C22A G51C C60U, the yeast fitness is reported as at most 0.5. Variant C22A G25A C27U A43C G44A has a yeast fitness of at most 0.5. Variant C22A G25A G48A C61G has a yeast fitness of at most 0.5. Work on C22G G23A G38A G68C yielded a yeast fitness of 0.572. For C22G C24U U28A C31G C55A G68C, the yeast fitness was at most 0.5. C22A G23A C34U A57C C66U A69C gave a yeast fitness of 0.548. Work on C22G C27G C31G G41A C61G A69U yielded a yeast fitness of at most 0.5. With C22A G25C G63A the yeast fitness was 0.622. C22G G23C G50C C55A C60A gave a yeast fitness of at most 0.5. C22G A36C U47A A69C showed a yeast fitness of at most 0.5. With C22G C61U G68A the yeast fitness was at most 0.5. Work on C22G A57G A65G yielded a yeast fitness of 0.624. Work on C22A G48C yielded a yeast fitness of 0.851. C22G C29G C66A A69U showed a yeast fitness of at most 0.5. Work on C22A C61U yielded a yeast fitness of 0.864.
